Drawing on PubChem BioAssay AID2311 (NMMLSC, 2010), this text covers EC50 and Ki for 16 compounds.

SMILES strings stand for the structures.

Sequence of Regulator of G-protein signaling 19 (Homo sapiens) (P49795 whole entry, looked up): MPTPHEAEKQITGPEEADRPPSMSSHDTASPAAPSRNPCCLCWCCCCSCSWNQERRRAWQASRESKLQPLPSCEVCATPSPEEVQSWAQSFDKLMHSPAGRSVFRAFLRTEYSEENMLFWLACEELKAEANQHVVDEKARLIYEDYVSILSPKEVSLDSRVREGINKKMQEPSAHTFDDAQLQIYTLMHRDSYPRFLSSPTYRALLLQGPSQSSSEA

One test addresses Regulator of G-protein signaling 19 (Homo sapiens) (UniProt P49795). Description: RGS19-Galphao binding modulators, analog potency, SAR follow-up, biochemical, SAR compounds, multiplexed bead flow cytometry (AID 2311). To be noted: Bead-bound RGS19 and AF488-Galphao binding. A digest of the protocol:
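Test system: biotinylated RGS19 on streptavidin beads, multiplexed with other RGS bead sets; timing: beads, labelled Galphao and compound together 30–90 min, room temperature; technique: high-throughput flow cytometry, median green fluorescence of RGS19-coated beads; read-out basis: EC50 by logistic fit, converted to Ki; controls: DMSO wells and RGS-free bead controls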
For orientation: Flow cytometry measures light scatter and fluorescence of single cells or particles in a stream.
As a reminder, the EC50 is the concentration needed to bring the measured effect to its halfway point. `NS(=O)(=O)c1ccc(N/N=C/c2ccc(O)c(O)c2O)c([N+](=O)[O-])c1`: the EC50 was 109 nM.

The test is the same for the next values; noted with them: Bead-bound RGS19 and AF488-Galphao binding, measured here: Ki calculated from EC50.
The term Ki denotes a dissociation constant, usually derived from enzyme kinetics or from competition with a known ligand. Regarding `Cc1cc(Cl)ccc1N=c1ssnc1Cl`, the Ki is 110 nM. On the same count and under the same terms, next, `CCC(=O)NC(c1ccc(C)cc1)c1cc([N+](=O)[O-])c2cccnc2c1O` (configuration not stated): 1160 nM; `O=C(Cc1csc(N2CCOCC2)n1)N/N=C/c1ccc(O)c(O)c1O`: 750 nM; `CN1CCN(C2=C(Cl)C(=O)C(c3cnc(N4CCCCC4)s3)=C(Cl)C2=O)CC1`: 30 nM. Still for that read-out and setting: next, `NS(=O)(=O)c1ccc(N/N=C/c2ccc(O)c(O)c2O)c([N+](=O)[O-])c1`: 100 nM; `Cc1[nH]n(-c2ccccc2)c(=S)c1C=NCCCN=Cc1c(C)[nH]n(-c2ccccc2)c1=S`: 50 nM; `COc1ccc(C2=CC(=O)C=CC2=O)cc1`: 160 nM. On the same count and under the same terms, the figure for `O=C1C(Cl)=C(N2CCCCC2)C(=O)C(Cl)=C1c1cnc(N2CCCCC2)s1` is 80 nM; for `Cc1cccc(N2CCN(C(=O)COc3nsc4nc(C)cc(C)c34)CC2C)c1` (configuration not stated) it is 550 nM; for `CN=c1scc(C)n1/N=C/c1ccc(O)c(O)c1O` it is 200 nM.

Take `CC1(C)OC(=O)C(=Cc2ccc(-c3ccc(S(N)(=O)=O)cc3)o2)C(=O)O1`: the Ki is 230 nM.

For the compound `CCN=c1scc(C)n1/N=C/c1ccc(O)c(O)c1O`, the Ki is 350 nM.

For the compound `Cc1cccc(N2CCN(C(=O)Cn3sc4nc(C)cc(C)c4c3=O)CC2C)c1` (configuration not stated), the Ki is 90 nM. Same read-out and setting: next, `CCOC(=O)c1sc(NC(=O)CSc2nnc(Cc3ccccc3)o2)c(C#N)c1C`: 140 nM. Turning to `O=C(NCCCN1CCOCC1)c1sc2cc([N+](=O)[O-])ccc2c1Cl`, the Ki was 460 nM.

Regarding `CC(=O)OCCCNc1cc(Sc2nc3ccccc3s2)c2nonc2c1[N+](=O)[O-]`, the Ki was 10 nM.
